Most compounds without a hit are left out; they make up all but 2.1% or so of the library.
EBI2 block: EBI2 (human) antagonism; P32249; EBI2 beta-arrestin recruitment, luminescence, 7a,25-OHC stimulated; inhibition, % at 5 µM; 0.81% of 360,000 active; AID 651636; in the data active = inhibition above about 38%;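 note: enzyme fragment complementation signal reports receptor beta-arrestin coupling in cells; 0% = agonist plus DMSO wells and 100% = wells without agonist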
APJ antagonist: blocks the human apelin receptor APJ. P35414. CHO-K1 APJ beta-arrestin complementation, luminescence. inhibition, % at 20 µM. 0.32% of 330,000 active;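 active = inhibition above about 40% at 20 µM, limit read from the data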;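 note: cells challenged with 10 nM apelin-13 agonist together with compound; plate controls were apelin-13 plus DMSO wells for no effect and DMSO wells lacking apelin-13 for full effect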
APJ agonist: agonists of human APJ apelin receptor | P35414 | CHO-K1 APJ PathHunter beta-arrestin, luminescence; 0% DMSO wells, 100% apelin | activation, % at 20 µM | 0.11% of 330,000 active | AID 2520;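 active = activation more than six SD over the plate average, tested at 20 µM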;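 note: 0% = DMSO alone and 100% = apelin-13 at 10 nM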
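assay system = CHO-K1 APJ beta-arrestin complementation cell line | input = cell density 1000 per well | dosing = compound 20 µM once, DMSO 1% | timing = compound 90 min 25 °C, reagent 1 h | measured by = luminescence from split beta-galactosidase complementation, Galacton Star/Emerald II substrate | read-out basis = APJ agonist activity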
CXCR6 block: inhibitors of human CXCR6 receptor | CHO-K1 PathHunter CXCR6 beta-arrestin, luminescence | inhibition, % at 20 µM | 0.36% of 360,000 active | AID 602244; in the data active = inhibition above about 34%, passing the limit was not always enough;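 note: antagonist mode with CXCL16 agonist at 10 nM final; 0% = 10 nM CXCL16 with DMSO and 100% = unstimulated wells without agonist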
CCR6 antag: antagonists of human CCR6 receptor. CHO-K1 CCR6 PathHunter beta-arrestin, luminescence, CCL20-stimulated. inhibition, % at 20 µM. 0.49% of 340,000 active;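 active = compounds whose inhibition of the agonist-driven luminescence signal at 20 µM reaches about 50%, limit read from the data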;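 note: cells stimulated with CCL20 at 14 nM final; plate controls were DMSO with CCL20 for no effect and DMSO without agonist for full effect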
Target sequence (P51684 whole entry, looked up): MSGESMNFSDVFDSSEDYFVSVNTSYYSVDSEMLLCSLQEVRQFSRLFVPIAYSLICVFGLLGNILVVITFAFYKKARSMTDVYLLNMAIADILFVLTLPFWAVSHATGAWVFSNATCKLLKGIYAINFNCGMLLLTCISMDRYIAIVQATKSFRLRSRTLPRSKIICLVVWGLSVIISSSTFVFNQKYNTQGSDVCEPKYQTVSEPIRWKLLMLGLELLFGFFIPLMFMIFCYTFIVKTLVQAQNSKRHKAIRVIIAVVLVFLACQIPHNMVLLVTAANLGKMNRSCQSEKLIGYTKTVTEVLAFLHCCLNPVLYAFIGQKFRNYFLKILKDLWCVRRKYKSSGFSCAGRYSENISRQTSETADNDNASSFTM
HTR2A ag: agonists of mouse serotonin 5-HT2A receptor (HTR2A); activation, % at 7.6 µM; 0.66% of 360,000 active; CHO-K1 mHTR2A beta-arrestin complementation, luminescence; percent of 30 µM serotonin response;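 active = activation above a run cutoff, the mean activation of all tested compounds plus 3 SD, cut at about 14% in these data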;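 note: 0% = plate median of compound wells and 100% = 30 µM serotonin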
OPRM1 ag: counter-screen for mouse HTR2A agonists: human mu opioid receptor agonists | activation, % at 9.3 µM | U2OS OPRM1 beta-arrestin PathHunter, luminescence; DMSO 0%, DAMGO 9.3 µM 100% | shares compounds with HTR2A ag | 5.3% of 2,300 active;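 active = mean activation above the mean of DMSO-only wells plus 3 SD, cut at about 0.5% in these data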
HTR2A ag conf: mouse HTR2A agonism confirmed. CHO-K1 PathHunter beta-arrestin recruitment, luminescence; DMSO 0%, 30 µM serotonin 100%. AID 624381. 19% of 2,300 active. activation, % at 7.6 µM. shares compounds with HTR2A ag;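 active = mean activation across triplicates above the hit threshold derived in the original primary screen, cut at about 15% in these data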
* hit, by the source's call; nt = not tested or not shown.

SMILES	EBI2 block	APJ antagonist	APJ agonist	CXCR6 block	CCR6 antag	HTR2A ag	OPRM1 ag	HTR2A ag conf
NC(=O)NCc1cccc(Cl)c1	-9	-2	-4	3	7	-2	nt	nt
CCn1c(SCC(=O)N2c3ccccc3Sc3ccccc32)nnc1-c1ccco1	12	15	-1	0	13	3	nt	nt
COc1ccc(C2=NO[C@@](CC(=O)O)(C(=O)Nc3ccc4c(c3)OCCO4)C2)cc1	-11	-4	5	-5	-9	16*	1.0*	2
COc1cccc(C=Nc2ccc3c(c2)CCC3)c1O	-19	10	2	-9	5	15*	-1	-3
O=C(Cc1ccccc1)N1CCC(c2nc(-c3ccc(F)cc3)no2)CC1	-5	-32	-3	-5	11	-1	nt	nt
O=C(C1CCN(c2ncnc3c2nc2n3CCCCC2)CC1)N1CCN(c2cccc(Cl)c2)CC1	6	4	0	-4	19	18*	-1	-1
COc1cccc(N2CCN(Cc3nc(N)nc(N4CCCc5ccccc54)n3)CC2)c1	-19	22	-8	11	-4	17*	0	42*
OCCNc1nc(Nc2ccccc2C(F)(F)F)nc(N2CCCC2)n1	7	14	-3	5	1	17*	-1	-3
COC(=O)c1cccc(NC(=O)CCN2C(=O)NC(C)(C)C2=O)c1	-10	nt	nt	-4	nt	-3	nt	nt
Cn1c(N)c(C(=O)/C=C/c2ccccc2)c(=O)[nH]c1=O	11	-4	-2	2	-8	26*	-1	-4
Cc1ccc(NS(=O)(=O)c2ccc3c(c2)oc(=O)n3C)cc1F	-6	19	-1	-10	-15	6	nt	nt
C(=C\c1ccccc1)/CN1CCN(C(c2nnnn2-c2ccc3c(c2)OCCO3)C2CC2)CC1 (centres undefined)	11	nt	nt	4	nt	15*	-1	51*
CC(C)(C)n1nc2c(c1NC(=O)Cc1cccc3ccccc13)CS(=O)C2 (centres undefined)	3	15	-1	-9	6	9	nt	nt
Cc1ccc(SCn2nnc3ccccc3c2=O)c(C)c1	9	1	-2	5	14	25*	0	0
CC(C)C(NC(=O)/C(=C\c1ccco1)NC(=O)c1ccco1)C(=O)O (centres undefined)	-19	11	-4	-2	13	19*	-1	-4
COc1ccc(NS(=O)(=O)c2cccc(NC(=O)c3cnccn3)c2)cc1Br	15	-18	-3	-10	1	2	nt	nt
CS(=O)(=O)N(CC(=O)NCCSc1ccccc1)c1ccc2c(c1)OCO2	22	0	-3	11	10	-9	nt	nt
COc1cc(OC)c(C2N(c3ccc(Cl)c(Cl)c3)C(=O)C3CCCN32)cc1OC (centres undefined)	-5	18	-1	9	-1	7	nt	nt
COc1ccccc1-c1c(C(F)(F)F)oc2cc(OS(C)(=O)=O)ccc2c1=O	-24	-7	-5	-10	-1	26*	0	-2
O=C(Nc1ccn(CCCN2CCN(c3ncccn3)CC2)c(=O)n1)OCc1ccccc1	-1	nt	nt	-7	nt	25*	0	29*
Cc1ccc(CSc2nnc(-c3cccc4ccccc34)o2)cc1	1	8	0	4	16	1	nt	nt
COc1ccccc1C(=O)NC(=O)COC(=O)c1ccc([N+](=O)[O-])cc1	-13	-100	14	-16	-10	18*	0	5
COc1cc(C(c2nnnn2C(C)(C)C)N2CCN(c3nc4ccccc4s3)CC2)ccc1O (centres undefined)	-9	-5	0	4	1	29*	-1	9
CCCN(CCC)CC(=O)NCC1(c2ccccc2)CCOCC1	10	3	4	2	5	17*	0.5*	5
Cc1cccc(N2C(=O)C3C4C=CC(C4)C3C2=O)c1 (centres undefined)	7	12	-1	-3	-3	22*	0	0
SMILES	EBI2 block	APJ antagonist	APJ agonist	CXCR6 block	CCR6 antag	HTR2A ag	OPRM1 ag	HTR2A ag conf
CCCn1c(N)c(Sc2ccc([N+](=O)[O-])cc2)c(=O)n(CCC)c1=O	1	10	-3	-1	9	17*	0	3
COc1ccc(-c2csc(NC(=O)c3ccccc3NS(=O)(=O)c3ccc(F)c(F)c3)n2)cc1	-5	-11	-1	-10	5	18*	0	24*
CCOC(=O)C(=CNc1ccc2c(c1)CCN2C(C)=O)C(=O)OCC	-46	-29	11	-9	-25	19*	0	8
Cc1ccc(S(=O)(=O)N2CCN(C(=O)Cc3ccccc3)CC2)cc1C	21	-2	-3	-4	11	-3	nt	nt
Cc1cccc(OCC(=O)Nc2nnc(S(=O)(=O)N3CCC(C)CC3)s2)c1	-11	-3	-1	-4	5	17*	-1	-2
O=C(NC(=O)N1CCN(c2cccc(Cl)c2)CC1)c1ccccc1	-7	-3	-2	0	-3	15*	0	4
COc1ccc(Cn2nnnc2C(c2ccccc2Cl)N2CCC(C(N)=O)CC2)cc1 (centres undefined)	7	6	-1	-3	9	-1	nt	nt
COc1cc(NC(=O)CCc2nnc3ccc(N4CCCCC4)nn23)cc(OC)c1OC	7	1	-3	-17	9	16*	-1	-5
Cc1ccc(NC(=O)Nn2cnnc2)cc1	-12	-7	-3	4	4	16*	-1	0
O=C1C=C(c2ccc(F)cc2OCc2ccccc2)C[C@@H](c2ccc(F)cc2)C1	14	2	1	1	20	16*	-1	-9
CSc1ccc(NC(=O)N2CCN(c3nc4ccccc4s3)CC2)cc1	15	-1	-3	-12	7	18*	0.5*	1
Cc1ccc2nsnc2c1S(=O)(=O)N(CCO)Cc1cc2cc3c(cc2[nH]c1=O)OCCO3	1	7	-2	-11	1	1	nt	nt
O=C(/C=C/c1ccccc1)NNC(=O)c1cccc(Cl)c1	1	6	-2	-11	10	-2	nt	nt
Cc1ccc(C(=O)ONc2ccc(N=O)cc2)cc1	-5	-14	0	-8	7	2	nt	nt
COCCn1c(=O)[nH]c2cc(C(=O)N3CCN(c4cccc(C)c4C)CC3)ccc2c1=O	8	-24	1	0	-21	15*	0	1

Screening data deposited in PubChem BioAssay by several laboratories.
